Measured values collected from several papers.
Protocols differ between the studies behind these lines. In brackets after ≈: the same amount, converted by molar mass.
Organism: Acinetobacter baumannii
Read-out: microbial growth

Cc1c(NN=C(C#N)C2=NC(=O)CS2)c(=O)n(-c2ccccc2)n1C  MIC (broth dilution): 0.43 mg/L (≈ 1.21 µM)
COc1ccc2cc1Oc1cc(ccc1OC)CCC(N[C@@H]1CCCc3ccccc31)CCCC2 (some centres unmarked)  MIC (broth dilution; ATCC19606): > 100 mg/L
COC(=O)c1cc(-c2cccc(NC(=O)Nc3ccccc3OC)c2)on1  MIC (broth dilution; BAA1605): > 64 mg/L
C[n+]1c(/C=C/c2c[nH]c3ccccc23)cc(/C=C2\Sc3ccccc3N2CCCN2CCCC2)c2ccccc21.[I-]  MIC (broth dilution; ATCC19606; drug-resistant strain): 32 mg/L
CC(=O)C1=C(O)C(CC(C)C)NC1=O (centres unmarked)  MIC (ATCC19606): > 200 mg/L
Fc1c(F)c(F)c(-c2c(F)c(F)c(F)c(F)c2F)c(F)c1F  MIC (ATCC19606): > 250 mg/L
CN[C@@H]1[C@H](O)[C@H](NC)[C@H]2O[C@@]3(O)C(=O)C[C@@H](C)O[C@H]3O[C@@H]2[C@H]1O  MIC (broth dilution; ATCC19606): > 200 mg/L
Fc1c(F)c(F)c(F)c(F)c1F  MIC (ATCC19606): > 250 mg/L
C[n+]1ccc(/C=C2\Sc3ccccc3N2CCCN2CCCCC2)c2ccccc21.[I-]  MIC (broth dilution; ATCC19606; drug-resistant strain): 64 mg/L
CCOC(=O)c1cc(-c2cccc(NC(=O)Nc3ccc(Cl)c(Cl)c3)c2)on1  MIC (broth dilution; BAA1605): > 64 mg/L
Cc1cc(/C=C2\Sc3ccccc3N2CCCN2CCC(C)CC2)c2ccccc2[n+]1C.[I-]  MIC (broth dilution; ATCC19606; drug-resistant strain): 16 mg/L
COC(=O)c1cc(-c2cccc(NC(=S)Nc3cccc(Cl)c3)c2)on1  MIC (broth dilution; BAA1605): > 64 mg/L
CN[C@H](CC(C)C)C(=O)N[C@H]1C(=O)N[C@@H](CC(N)=O)C(=O)N[C@H]2C(=O)N[C@H]3C(=O)N[C@H](C(=O)N[C@H](C(=O)O)c4cc(O)cc(O)c4-c4cc3ccc4O)[C@H](O)c3ccc(c(Cl)c3)Oc3cc2cc(c3O[C@@H]2O[C@H](CO)[C@@H](O)[C@H](O)[C@H]2O[C@H]2C[C@](C)(N)[C@H](O)[C@H](C)O2)Oc2ccc(cc2Cl)[C@H]1O  MIC (broth dilution; ATCC19606; drug-resistant strain): 64 mg/L (≈ 44.2 µM)
COC(=O)c1cc(-c2cccc(NC(=O)Nc3cccc(Br)c3)c2)on1  MIC (broth dilution; BAA1605): > 64 mg/L
